Assay results: ChEMBL document CHEMBL2016518, “Structure-activity relationships of cyanoquinolines with corrector-potentiator activity in ΔF508 cystic fibrosis transmembrane conductance regulator protein” (J Med Chem, 2012)
Activity calls are given as the source filed them. The rule behind the calls is not given here.

Key:
Assay type in all cases: cell-based
[1] = target: Cystic fibrosis transmembrane conductance regulator (Homo sapiens, UniProt P13569, F508DEL); experiment: (§1) Activity at human CFTR delta F508 mutant expressed in forskolin-stimulated FRT cells assessed as increase in iodine influx measured as decrease in YFP fluorescence after 18 to 24 hrs at 37 degC in presence of genistein
Summary of the method: (§2)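 Corrector plate-reader assay. FRT cells stably coexpressing human ΔF508-CFTR and YFP-H148Q/I152L, grown 24 h at 37 °C, then exposed to compound for 16−20 h (up to 25 μM, eight concentrations). Cells are washed, then given forskolin 20 μM plus genistein 50 μM in PBS for 20 min. I⁻ influx comes from the YFP quench recorded 2 s baseline plus 12 s after iodide addition, fitted by exponential regression. Controls are DMSO vehicle and a reference corrector. EC50/Vmax come from four-parameter logistic fits; triplicate.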

[2] = Potentiation of genistein-induced human CFTR delta F508 mutant gating activity expressed in forskolin-stimulated FRT cells assessed as increase in iodine influx measured as decrease in YFP fluorescence after 24 hrs at 27 degC
Summary of the method: (§3)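 Potentiator plate-reader assay. FRT cells coexpressing human ΔF508-CFTR and YFP-H148Q/I152L, grown 18−24 h at 37 °C, then rescued 18−24 h at 27 °C. Cells are washed, then given 10 min of forskolin 20 μM plus compound in PBS (eight concentrations, 0−50 μM final). I⁻ influx comes from the YFP quench after iodide addition (2 s baseline, 12 s), by exponential regression. Controls are DMSO and genistein. EC50/Vmax come from four-parameter logistic fits; triplicate.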

FRT [3] = experiment: Potentiation of genistein-induced human CFTR delta F508 mutant gating activity expressed in forskolin-stimulated FRT cells assessed as increase in iodine influx measured as decrease in YFP fluorescence after 24 hrs at 27 degC relative to control; summary of the method: as §3
[4] = test system: Cystic fibrosis transmembrane conductance regulator (Homo sapiens), P13569 [F508del]; experiment: Activity at human CFTR delta F508 mutant expressed in forskolin-stimulated basolateral membrane permeabilized FRT cells assessed as increase in apical chloride current at 10 uM after 18 to 24 hrs at 37 degC by short-circuit assay in presence of genistein
Summary of the method: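 Short-circuit current. ΔF508-CFTR FRT cells are cultured 7−9 days on permeable inserts, then given compound for 18−24 h at 37 °C. Apical Cl⁻ current is recorded after basolateral permeabilization under an apical-to-basolateral Cl⁻ gradient. Forskolin 20 μM and genistein 50 μM are added, followed by CFTRinh-172 10 μM.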

FRT [5] = experiment: Potentiation of genistein-induced human CFTR delta F508 mutant gating activity expressed in forskolin-stimulated basolateral membrane permeabilized FRT cells assessed as increase in apical chloride current at 3 to 100 uM after 24 hrs at 27 degC by short-circuit assay
Summary of the method: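 Short-circuit current. ΔF508-CFTR FRT cells are cultured 7−9 days on permeable inserts and temperature-rescued 18−24 h at 27 °C. Apical Cl⁻ current is recorded in basolateral-permeabilized monolayers under an apical-to-basolateral Cl⁻ gradient. Forskolin 20 μM is added, then test compound, with CFTRinh-172 10 μM at the end.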

[6] = target: Cystic fibrosis transmembrane conductance regulator (Homo sapiens, UniProt P13569); experiment: as §1; conditions: frt; summary of the method: as §2
[7] = Homo sapiens, FRT, 24 h, read-out: EC50

Chain of Cystic fibrosis transmembrane conductance regulator (Homo sapiens, UniProt P13569, F508DEL) (P13569 as listed by the source): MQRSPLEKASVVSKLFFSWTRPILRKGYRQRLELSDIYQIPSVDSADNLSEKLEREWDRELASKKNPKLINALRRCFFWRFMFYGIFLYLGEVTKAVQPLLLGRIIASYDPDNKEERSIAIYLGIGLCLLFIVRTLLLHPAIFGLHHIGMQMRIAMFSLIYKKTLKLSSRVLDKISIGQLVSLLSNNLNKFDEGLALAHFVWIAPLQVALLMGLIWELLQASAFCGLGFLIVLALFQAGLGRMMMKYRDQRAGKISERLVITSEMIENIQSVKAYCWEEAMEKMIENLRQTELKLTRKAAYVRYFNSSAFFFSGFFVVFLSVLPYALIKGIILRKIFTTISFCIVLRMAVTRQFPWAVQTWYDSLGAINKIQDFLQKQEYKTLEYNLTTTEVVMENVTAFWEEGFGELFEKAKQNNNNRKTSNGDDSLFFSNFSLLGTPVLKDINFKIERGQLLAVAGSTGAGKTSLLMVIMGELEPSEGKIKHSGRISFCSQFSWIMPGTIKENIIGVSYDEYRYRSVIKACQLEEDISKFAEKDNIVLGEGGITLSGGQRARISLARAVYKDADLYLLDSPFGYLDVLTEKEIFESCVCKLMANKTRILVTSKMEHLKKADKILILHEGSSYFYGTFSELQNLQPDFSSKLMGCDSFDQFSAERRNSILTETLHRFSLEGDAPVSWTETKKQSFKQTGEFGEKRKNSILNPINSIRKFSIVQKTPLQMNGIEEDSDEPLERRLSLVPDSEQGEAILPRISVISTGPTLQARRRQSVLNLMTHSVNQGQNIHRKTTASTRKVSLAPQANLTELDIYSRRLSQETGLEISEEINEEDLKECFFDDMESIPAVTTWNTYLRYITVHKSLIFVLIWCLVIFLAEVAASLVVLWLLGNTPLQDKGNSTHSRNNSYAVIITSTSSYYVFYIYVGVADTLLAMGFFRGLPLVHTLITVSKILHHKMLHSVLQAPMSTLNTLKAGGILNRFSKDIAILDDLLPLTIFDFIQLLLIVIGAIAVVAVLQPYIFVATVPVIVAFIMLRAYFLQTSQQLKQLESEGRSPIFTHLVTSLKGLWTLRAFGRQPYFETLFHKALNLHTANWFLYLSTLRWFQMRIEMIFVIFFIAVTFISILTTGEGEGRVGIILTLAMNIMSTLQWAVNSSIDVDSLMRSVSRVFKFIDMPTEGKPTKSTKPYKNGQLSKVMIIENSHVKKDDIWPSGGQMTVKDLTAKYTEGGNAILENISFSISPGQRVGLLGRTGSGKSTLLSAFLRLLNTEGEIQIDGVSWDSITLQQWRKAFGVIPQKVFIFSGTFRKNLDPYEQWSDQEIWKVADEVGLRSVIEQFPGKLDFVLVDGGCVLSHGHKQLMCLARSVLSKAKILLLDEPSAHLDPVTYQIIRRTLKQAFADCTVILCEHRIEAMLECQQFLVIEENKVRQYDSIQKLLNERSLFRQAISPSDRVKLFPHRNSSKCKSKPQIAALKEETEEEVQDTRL
Chain of Cystic fibrosis transmembrane conductance regulator (Homo sapiens, UniProt P13569) (P13569 as listed by the source): as above
Chain of Cystic fibrosis transmembrane conductance regulator (Homo sapiens), P13569 [F508del] (P13569 as listed by the source): as above

Row | SMILES | EC50 [1] [µM] | EC50 [2, 7] [µM] | Activity [4] | EC50 [6] | EC50 ([2]; frt) | Vmax (FRT [3]) [µM/s] | Activity (FRT [5])
1 | COc1ccccc1C(=O)NCCCNc1nc2cc(C)cc(C)c2cc1C#N | – | 27.6 | – | Not Active | – | 254 | –
2 | Cc1cc(C)c2cc(C#N)c(N3CCN(C(=O)c4cccnc4)CC3)nc2c1 | – | – | – | Not Active | Not Active | – | –
3 | Cc1cc(C)c2cc(C#N)c(N3CCN(C(=O)c4ccccn4)CC3)nc2c1 | – | 7.4 | – | Not Active | – | 102 | –
4 | COc1ccc(C(=O)NCCCNc2nc3cc(C)cc(C)c3cc2C#N)cc1 | 4.3 | 5 | – | – | – | 231 | –
5 | COc1ccc(C(=O)N2CCN(c3nc4cc(C)cc(C)c4cc3C#N)CC2)cc1 | – | 1.3 | – | Not Active | – | 281 | –
6 | Cc1cc(C)c2cc(C#N)c(N3CCN(C(=O)c4ccncc4)CC3)nc2c1 | – | – | – | Not Active | Not Active | – | –
7 | COc1cccc(OC)c1C(=O)NCCNc1nc2cc(C)cc(C)c2cc1C#N | 3.7 | 11.5 | – | – | – | 119 | –
8 | COc1cccc(C(=O)N2CCN(c3nc4cc(C)cc(C)c4cc3C#N)CC2)c1 | – | 1.2 | – | Not Active | – | 200 | –
9 | COc1ccccc1C(=O)N1CCN(c2nc3cc(C)cc(C)c3cc2C#N)CC1 | – | 1 | – | Not Active | – | 129 | –
10 | COc1ccc(C(=O)NCCNc2nc3cc(C)cc(C)c3cc2C#N)cc1OC | 1.5 | 48 | – | – | – | 216 | –
11 | COc1ccc(C(=O)NCCNc2nc3cc(C)cc(C)c3cc2C#N)c(OC)c1 | 4.2 | 55 | – | – | – | 426 | –

More lines, main results first:

Row | EC50 [1] [µM] | EC50 [2, 7] [µM] | Activity [4] | EC50 [6] | EC50 ([2]; frt) | SMILES | Vmax (FRT [3]) [µM/s] | Activity (FRT [5])
12 | 3 | 4.1 | Active | – | – | COc1ccc(C(=O)NCCNc2nc3cc(C)cc(C)c3cc2C#N)cc1 | 181 | Active
13 | 8.2 | 13.2 | – | – | – | Cc1cc(C)c2cc(C#N)c(NCCCNC(=O)c3ccncc3)nc2c1 | 53 | –
14 | – | 1.2 | – | Not Active | – | Cc1cc(C)c2cc(C#N)c(NCCNC(=O)c3ccccn3)nc2c1 | 80 | –
15 | – | 10 | – | Not Active | – | Cc1cc(C)c2cc(C#N)c(NCCNC(=O)c3ccccc3)nc2c1 | 210 | –
16 | 2.7 | 3.4 | – | – | – | COc1ccc(C(=O)NCCNc2nc3cc(C)cc(C)c3cc2C#N)nc1 | 70 | –
17 | 2.2 | 5.9 | Active | – | – | COc1cccc(C(=O)NCCNc2nc3cc(C)cc(C)c3cc2C#N)c1 | 216 | Active
18 | 11 | 2.3 | – | – | – | COc1ccccc1C(=O)NCCNc1nc2cc(C)cc(C)c2cc1C#N | 154 | –
19 | 2.7 | 13.2 | – | – | – | Cc1cc(C)c2cc(C#N)c(NCCNC(=O)c3cccnc3)nc2c1 | 242 | –
20 | 4.6 | 4.6 | – | – | – | COc1cccc(C(=O)NCCCNc2nc3cc(C)cc(C)c3cc2C#N)c1 | 147 | –
21 | 6.7 | – | – | – | Not Active | Cc1cc(C)c2cc(C#N)c(NCCNC(=O)c3cnccn3)nc2c1 | – | –
22 | – | 6.1 | – | Not Active | – | Cc1cc(C)c2cc(C#N)c(NCCCNC(=O)c3ccccn3)nc2c1 | 233 | –
23 | 7.3 | 10 | – | – | – | Cc1cc(C)c2cc(C#N)c(NCCNC(=O)c3ccncc3)nc2c1 | 220 | –
24 | 3 | 16 | – | – | – | Cc1cc(C)c2cc(C#N)c(NCCCNC(=O)c3cccnc3)nc2c1 | 115 | –
